The full list was thinned out, with hits kept by preference.
PGC1a acetyl up = raises PGC1a acetylation signal in U2OS cells | U2OS PGC1a acetylation AlphaScreen, overnight | activation, % at 15.6 µM | actives 0.21% (n = 350,000);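 active = every replicate reaching activation of at least 50%, whatever the mean replicate activation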;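 also: hits raise the AlphaScreen acetylation signal above neutral controls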
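Test system: U2OS cells expressing flag-PGC1a plus GCN5; Amount: 7000 U2OS cells per well; Compound: single test concentration per compound; Incubation: compound overnight at 37 °C, each detection step 1 h RT; Signal: AlphaScreen lysate read.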
Each line names hits and unclear results; the compound was inactive in the other large screens.

COCCn1c(C)c(C)c2c(NCCc3ccccc3)ncnc21	none
CCCN(C)C[C@H]1Oc2cc(C#C[C@@H](C)O)ccc2S(=O)(=O)N([C@@H](C)CO)C[C@H]1C	none
O=C(NCc1cccnc1)/C(=C\c1ccc(-c2ccc(Cl)c(Cl)c2)o1)S(=O)(=O)c1ccccc1	none
Cc1cc2nc(/C=C/c3cccnc3)[nH]c2cc1C	none
COc1ccc(S(=O)(=O)Nc2ccccc2C)cc1C(=O)N1CCOCC1	none
COc1ccc(-c2[nH]ncc2CN(C)C(C)c2ccon2)cc1F (stereo unspecified)	none
CC(C)[C@H](NC(=O)NCc1cccs1)C(=O)O	none
CN(C)CCOc1ccc2c(c1)C(=O)C(=Cc1ncc([N+](=O)[O-])n1C)C2	none
Cc1ccc(-c2n[nH]c(=S)n2/N=C/c2cccn2C)cc1	none
CC/C(=C(\c1ccc(O)cc1)c1ccc(OCCN(C)C)cc1)c1ccccc1	PGC1a acetyl up 62.5
CN1c2ccccc2C2(C)CCCC3=Cc4cccc([N+](=O)[O-])c4OC312 (stereo unspecified)	PGC1a acetyl up 69.4
O=C(c1cc([N+](=O)[O-])ccc1N1CCCC1)N1CCCC1	none
c1ccc(CN2OCC3Cn4c(nc5ccccc54)C32)cc1 (stereo unspecified)	none
O=C(Nc1nc(-c2ccccn2)cs1)c1ccccc1-n1cnnn1	none
COC(=O)c1ccccc1N(C)S(=O)(=O)c1cc2c(cc1C)OCC(=O)N2	none
COc1ccc(-c2nc(C#N)c(NCc3ccco3)o2)cc1	none
CCc1c(C)nc(N)nc1Cl	none
O=C(Cc1csc(N2CCOCC2)n1)N/N=C/c1cccc(O)c1	none
CCn1c(CSc2nnc3ccccn23)nc2cc(C(=O)O)ccc21	none
COc1ccc(NC(=O)C(Cl)=C(Cl)Cl)cn1	PGC1a acetyl up 101.0
Cc1ccc(C)c(C(=O)Cn2ncc(Cl)c(Cl)c2=O)c1	PGC1a acetyl up 484.9
C[C@@H]1CN([C@@H](C)CO)C(=O)c2cc(/C=C/c3ccccc3)cnc2O[C@@H]1CN(C)Cc1cccnc1	none
CCC(=O)Nc1ccc(C(=O)Cn2ncc(Cl)c(Cl)c2=O)cc1	PGC1a acetyl up 265.2
C[C@H]1CN([C@@H](C)CO)C(=O)c2cc(NC(=O)Nc3cccc4ccccc34)ccc2O[C@H]1CN(C)S(=O)(=O)c1ccc(Cl)cc1	none
O=C(N/N=C\c1cccc([N+](=O)[O-])c1O)C1COc2ccccc2O1 (stereo unspecified)	PGC1a acetyl up 74.8
NC1=C(Br)C(=O)c2ncccc2C1=O	none
CO[C@@H]1CN(C)C(=O)c2cc(NC(=O)c3ccc4c(c3)OCO4)ccc2OC[C@@H](C)N(CC2CC2)C[C@H]1C	none
O=C(NCC[C@@H]1CC[C@H](NS(=O)(=O)c2ccccc2)[C@@H](CO)O1)c1ccccc1F	none
CCOC(=O)C1(N(CC)CC)Sc2cc(C)ccc2NC1=O (stereo unspecified)	PGC1a acetyl up 83.9
Cc1noc(C)c1S(=O)(=O)N(C)C[C@H]1Oc2ccc(NC(=O)Nc3ccccc3)cc2CC(=O)N([C@H](C)CO)C[C@H]1C	none
O=C1CC(Sc2nnc(-c3ccccc3O)o2)C(=O)N1c1ccccc1 (stereo unspecified)	PGC1a acetyl up 86.4
Fc1cccc(-c2ccc([C@@H]3[C@@H]4CN(Cc5nccs5)C[C@H]3N4)cc2)c1	PGC1a acetyl up 75.2
O=c1[nH]cnc2c1ccn2C1OC(CO)C(O)C1O (stereo unspecified)	PGC1a acetyl up 138.1
C[C@@H]1CN([C@@H](C)CO)C(=O)c2cc(C#CC3CCCC3)cnc2O[C@H]1CN(C)C(=O)Nc1ccccc1	none
CCC(=O)N1C[C@H](C)[C@@H](OC)CN(C)C(=O)c2ccc(NC(=O)Nc3ccccc3)cc2OC[C@@H]1C	none
O=C(CSc1nc(NS(=O)(=O)c2ccccc2)cc(=O)[nH]1)Nc1ccc(F)cc1	PGC1a acetyl up 69.5
CCC(C)NC(=O)c1ccc2c(SCC(=O)O)c3c(nc2c1)CCCC3 (stereo unspecified)	none
COc1ccc(Nc2nc(N)c(C(=O)c3ccc(OC)cc3)s2)cc1	PGC1a acetyl up 82.8
O=Nc1c(O)c2ccccc2c2ccccc12	none
Cc1noc(C)c1NC(=O)Nc1cccc2c1O[C@H](CN(C)Cc1ccc(Oc3ccccc3)cc1)[C@H](C)CN([C@@H](C)CO)C2=O	none
CN(C)Cc1csc(NC(=O)Nc2ccccc2-c2ccccc2)n1	PGC1a acetyl up 51.7
COc1cc(-c2cnc3c(NC=O)cc(-c4ccccc4)cn23)cc(OC)c1OC	PGC1a acetyl up 105.1
O=C(c1cccc(Cl)c1)N1CCN(c2ccc(N3CCOCC3)nn2)CC1	none
Cn1ccc2cc(OCc3ccccc3)ccc21	PGC1a acetyl up 53.6
COc1cccc(-c2ccc(C3[C@@H]4CN(Cc5ccccn5)C[C@H]3N4)cc2)c1 (stereo partly specified)	PGC1a acetyl up 55.5
O=C(c1ccc2ccccc2c1)N1CCCC1	none
CCOC(=O)CN1C(=N)N(c2nc(NC(C)C)nc(OC)n2)CC1=O	none
CC1CN(C2CCN(C(=O)c3cccc(Cl)c3)CC2)CC(C)O1 (stereo unspecified)	none
COc1cccc(CN2C[C@@H]3N[C@H](C2)C3c2ccc(-c3ccccc3F)cc2)c1 (stereo partly specified)	PGC1a acetyl up 108.2
O=C(N/N=C/c1cccc([N+](=O)[O-])c1)C1COc2ccccc2O1 (stereo unspecified)	PGC1a acetyl up 188.4
C[C@@H]1CN([C@@H](C)CO)S(=O)(=O)c2ccc(-c3ccc(F)cc3)cc2O[C@H]1CN(C)C(=O)C1CCCCC1	none
Cc1ccccc1-c1ccc(C2[C@@H]3CN(S(=O)(=O)c4ccccc4C)C[C@H]2N3)cc1 (stereo partly specified)	PGC1a acetyl up 92.3
COc1ccc(NC(=O)Cn2ncc(Cl)c(Cl)c2=O)cc1S(=O)(=O)N1CCOCC1	PGC1a acetyl up 105.3
COc1ccccc1CN=Cc1[nH]c2ccc(Br)c(Cl)c2c1O	PGC1a acetyl up 52.4
COc1cc(CNC(=O)c2cc(-c3cc(C)cc(F)c3)n[nH]2)cc(OC)c1	none
Cc1cccc(N2CCN(CC3CCCCC3)CC2)c1C	none
CCOC(=O)c1c(CN2CCN(CC#N)CC2)n(C)c2cc(Br)c(OC)cc12	PGC1a acetyl up 68.5
O=C(/C=C/c1cccs1)c1ccc(NC(=O)c2cccc(Br)c2)cc1	none
Fc1cccc(CN2C[C@@H]3N[C@H](C2)C3c2ccc(/C=C/c3ccccc3)cc2)c1 (stereo partly specified)	PGC1a acetyl up 65.5
C/C=C/c1ccc2c(c1)O[C@@H](CN(C)C(=O)NC(C)C)[C@H](C)CN([C@H](C)CO)S2(=O)=O	none
N#Cc1ccc(Cn2c(=O)c(C#N)c3n(c2=O)CCC3)cc1	none
Cc1ccc(NC(=S)NNC(=O)c2nn(C)c(C)c2Cl)cc1	none
NC(Cc1ccccc1)c1csc(NC(=O)Nc2ccccc2Oc2ccccc2)n1 (stereo unspecified)	PGC1a acetyl up 71.2
